The source of these data is ChEMBL document CHEMBL1129738, “3-Aryl-1,2-diacetamidopropane derivatives as novel and potent NK-1 receptor antagonists” (J Med Chem, 1996).

The target of experiment [1] is Substance-P receptor (Homo sapiens, UniProt P25103). The experiment can be described thus: Inhibitory activity against Tachykinin receptor 1 in human IM-9 cells using [125I]-labeled Boltan-Hunter substance P as radioligand. In kind it is cell-based.
Experiment [2] deals with Substance-P receptor (Mus musculus, UniProt P30548). The experiment can be described thus: Inhibitory activity against Tachykinin receptor 1 in mouse brain using [125I]-labeled Boltan-Hunter substance P as radioligand. In kind it is tissue-based.
Experiment [3] concerns the target Substance-P receptor (Cavia porcellus, UniProt P30547). The experiment can be described thus: Inhibitory activity against Tachykinin receptor 1 in guinea pig brain using [125I]-labeled Boltan-Hunter substance P as radioligand.
Experiment [4] deals with Substance-P receptor (Rattus norvegicus, UniProt P14600). Nature of the experiment: Inhibitory activity against Tachykinin receptor 1 in rat brain using [125I]-labeled Boltan-Hunter substance P as radioligand. In kind it is tissue-based.
For experiment [5], the target named is T1, Substance-K receptor (Oryctolagus cuniculus, UniProt P79218).
T1 sequence (P79218 whole entry): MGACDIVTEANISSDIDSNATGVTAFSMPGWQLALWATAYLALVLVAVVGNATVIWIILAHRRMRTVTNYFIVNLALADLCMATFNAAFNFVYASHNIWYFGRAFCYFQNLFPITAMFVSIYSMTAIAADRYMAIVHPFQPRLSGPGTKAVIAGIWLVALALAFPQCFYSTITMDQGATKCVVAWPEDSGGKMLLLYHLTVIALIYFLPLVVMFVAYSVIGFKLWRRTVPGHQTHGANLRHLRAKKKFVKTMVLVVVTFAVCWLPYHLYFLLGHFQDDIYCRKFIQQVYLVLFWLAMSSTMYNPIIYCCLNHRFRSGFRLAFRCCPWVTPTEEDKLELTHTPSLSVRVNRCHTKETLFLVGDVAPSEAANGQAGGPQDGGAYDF
The experiment can be described thus: Inhibition of neurokinin A induced contraction of rabbit pulmonary artery (RPA) tissue expressing Tachykinin receptor 2. The class given is functional, tissue-based. The following applies: read-out: pA2 (converted).

In experiment [6] the test system is U11 MG. The experiment can be described thus: In vitro inhibitory activity against P induced phosphatidyl inositol turnover in UC-11 MG Astrocytoma cells. In kind it is functional, cell-based, Homo sapiens. The procedure, abridged:
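Human UC-11 MG astrocytoma cells; inhibition of substance P-induced phosphatidylinositol turnover; Ki in nM; mean of two determinations.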

The target of experiment [7] is T2, Neuromedin-K receptor (Rattus norvegicus, UniProt P16177).
T2 sequence (P16177 whole entry): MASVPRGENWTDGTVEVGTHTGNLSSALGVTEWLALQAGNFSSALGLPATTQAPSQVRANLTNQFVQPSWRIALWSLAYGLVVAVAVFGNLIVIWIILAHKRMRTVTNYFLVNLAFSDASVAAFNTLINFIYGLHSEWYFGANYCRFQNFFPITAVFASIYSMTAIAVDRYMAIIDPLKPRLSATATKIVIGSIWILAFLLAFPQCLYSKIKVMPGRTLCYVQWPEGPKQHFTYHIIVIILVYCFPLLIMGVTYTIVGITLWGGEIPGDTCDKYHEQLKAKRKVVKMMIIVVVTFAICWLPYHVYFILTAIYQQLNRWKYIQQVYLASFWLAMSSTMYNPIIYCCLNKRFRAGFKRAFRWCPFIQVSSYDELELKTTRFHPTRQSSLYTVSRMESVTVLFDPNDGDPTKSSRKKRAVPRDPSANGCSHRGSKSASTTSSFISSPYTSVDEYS
The experiment can be described thus: Inhibition of neurokinin B induced contraction of rat portal vein (RPV) tissue expressing Tachykinin receptor 3. The class given is functional. To be noted: read-out: pA2 (converted).

Experiment [8] relates to U-373 MG (Homo sapiens). Nature of the experiment: In vitro inhibitory activity against P induced IL-6 secretion in U-373 MG Astrocytoma cells.

Structures are written as SMILES.

Sequence of Substance-P receptor (Homo sapiens, UniProt P25103) (P25103 whole entry): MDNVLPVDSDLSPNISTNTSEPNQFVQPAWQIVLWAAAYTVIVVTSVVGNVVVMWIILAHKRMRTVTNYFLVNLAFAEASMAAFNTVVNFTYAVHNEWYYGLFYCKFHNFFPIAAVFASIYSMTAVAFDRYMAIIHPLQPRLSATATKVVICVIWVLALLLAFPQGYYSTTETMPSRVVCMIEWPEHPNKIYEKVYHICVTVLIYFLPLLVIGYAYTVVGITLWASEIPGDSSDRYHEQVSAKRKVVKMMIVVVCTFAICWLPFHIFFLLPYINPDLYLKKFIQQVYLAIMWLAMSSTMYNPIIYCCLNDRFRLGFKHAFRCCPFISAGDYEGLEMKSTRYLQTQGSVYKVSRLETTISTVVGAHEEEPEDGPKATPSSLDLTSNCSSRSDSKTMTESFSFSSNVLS
Sequence of Substance-P receptor (Rattus norvegicus, UniProt P14600) (P14600 whole entry): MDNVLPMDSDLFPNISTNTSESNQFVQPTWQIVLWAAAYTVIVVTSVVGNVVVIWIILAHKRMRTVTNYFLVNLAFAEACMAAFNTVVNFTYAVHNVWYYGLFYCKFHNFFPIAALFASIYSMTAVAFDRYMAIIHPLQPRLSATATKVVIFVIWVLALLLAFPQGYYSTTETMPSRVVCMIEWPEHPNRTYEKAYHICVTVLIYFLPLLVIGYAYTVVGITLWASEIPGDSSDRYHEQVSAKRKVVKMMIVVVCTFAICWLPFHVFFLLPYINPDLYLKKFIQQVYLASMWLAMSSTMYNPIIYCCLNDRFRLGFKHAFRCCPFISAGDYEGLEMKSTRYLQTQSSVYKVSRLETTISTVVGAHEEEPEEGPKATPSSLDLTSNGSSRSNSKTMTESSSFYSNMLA
Sequence of Substance-P receptor (Mus musculus, UniProt P30548) (P30548 whole entry): as the sequence (P14600 whole entry) above, with M7V, I15T, V266I, E367D counted along it
Sequence of Substance-P receptor (Cavia porcellus, UniProt P30547) (P30547 whole entry): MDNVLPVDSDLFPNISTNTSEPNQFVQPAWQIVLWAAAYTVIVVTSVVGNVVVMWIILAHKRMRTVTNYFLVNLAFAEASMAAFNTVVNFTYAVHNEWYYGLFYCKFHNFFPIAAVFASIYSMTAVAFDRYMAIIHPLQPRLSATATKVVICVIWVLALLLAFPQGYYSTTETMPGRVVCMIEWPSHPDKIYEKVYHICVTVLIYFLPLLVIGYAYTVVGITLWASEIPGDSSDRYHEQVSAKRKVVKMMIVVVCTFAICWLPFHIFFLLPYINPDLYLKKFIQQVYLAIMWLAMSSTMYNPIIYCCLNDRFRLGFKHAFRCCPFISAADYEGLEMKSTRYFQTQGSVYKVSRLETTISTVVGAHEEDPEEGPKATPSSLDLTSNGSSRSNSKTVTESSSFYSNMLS

As usually defined, the IC50 is the concentration that gives 50% inhibition. In the case of `COc1ccccc1CN(CC(Cc1cccc2ccccc12)NC(=O)CN1CCN(c2ccccc2)CC1)C(C)=O` (centres undefined), the IC50 in experiment [1] worked out at 2.73 nM.

`COc1ccccc1CC(=N)N1C[C@@H]2C(=O)CCC(c3ccccc3)(c3ccccc3)[C@@H]2C1`: the IC50 in experiment [2] came out at 8.7 nM; in experiment [1] it was 30 nM; in experiment [3] it was 32 nM; in experiment [4] it was 6.7 nM.

For the compound `COc1ccccc1CNCC(Cc1c[nH]c2ccccc12)NC(=O)CN1CCN(c2ccccc2)CC1` (centres undefined), the IC50 in experiment [1] worked out at 51 nM. Same read-out and setting: next, `CC(=O)N(CC1CCCCC1)CC(Cc1c[nH]c2ccccc12)NC(=O)CN1CCN(c2ccccc2)CC1` (centres undefined): 21.9 nM. Still for that read-out and setting: as for `COc1ccccc1CN(CC(NC(=O)CN1CCN(c2ccccc2)CC1)c1ccccc1)C(C)=O` (centres undefined), the figure is 474 nM; as for `COc1ccccc1CN(CC(Cc1c[nH]c2ccccc12)NC(=O)CN1CCN(C2CCCCC2)CC1)C(C)=O` (centres undefined), 0.34 nM. Regarding `CC(=O)N(Cc1ccccc1Cl)C[C@H](Cc1c[nH]c2ccccc12)NC(=O)CN1CCC(N2CCCCC2)CC1`, the IC50 in experiment [1] amounted to 159 nM. Same read-out and setting: next, `CC(=O)N(Cc1ccccc1C)CC(Cc1c[nH]c2ccccc12)NC(=O)CN1CCN(c2ccccc2)CC1` (centres undefined): 3.2 nM. On the same count and under the same terms, next, `CC(=O)N(Cc1ccccc1)CC(Cc1c[nH]c2ccccc12)NC(=O)CN1CCN(c2ccccc2)CC1` (centres undefined): 2.2 nM; `CC(=O)N(Cc1ccccc1[N+](=O)[O-])CC(Cc1c[nH]c2ccccc12)NC(=O)CN1CCN(c2ccccc2)CC1` (centres undefined): 3 nM. The same measure, in the same setting: as for `CCCCN(CC(Cc1c[nH]c2ccccc12)NC(=O)CN1CCN(c2ccccc2)CC1)C(C)=O` (centres undefined), the figure is 149 nM.

Turning to `COc1ccc(CN(CC(Cc2c[nH]c3ccccc23)NC(=O)CN2CCN(c3ccccc3)CC2)C(C)=O)cc1` (centres undefined), the IC50 in experiment [1] is 2.5 nM; in experiment [4], 1100 nM.

As to `COc1ccccc1CN(C[C@H](Cc1c[nH]c2ccccc12)NC(=O)CN1CCN(C2CCCCC2)CC1)C(C)=O`, in experiment [1], the IC50 turned out to be 80.9 nM. Still for that read-out and setting: as for `COc1ccccc1CN(CC(Cc1csc2ccccc12)NC(=O)CN1CCN(c2ccccc2)CC1)C(C)=O` (centres undefined), the figure is 1.18 nM.

Compound `COc1ccccc1CN(CC(NC(=O)CN1CCN(c2ccccc2)CC1)c1ccc(Cl)c(Cl)c1)C(C)=O` (centres undefined) gave an IC50 in experiment [1] of 338 nM. As for `CC(=O)N(Cc1ccccc1Cl)CC(Cc1c[nH]c2ccccc12)NC(=O)CN1CCN(c2ccccc2)CC1` (centres undefined), in experiment [1], the IC50 was found to be 1.9 nM. On to `CNC(=O)N(Cc1ccccc1OC)CC(Cc1c[nH]c2ccccc12)NC(=O)CN1CCN(c2ccccc2)CC1` (centres undefined), for which the IC50 in experiment [1] came out at 3 nM. On the same count and under the same terms, as for `CCOC(=O)N(Cc1ccccc1OC)CC(Cc1c[nH]c2ccccc12)NC(=O)CN1CCN(c2ccccc2)CC1` (centres undefined), the figure is 5.5 nM; as for `CC(=O)N(Cc1ccccc1C(F)(F)F)CC(Cc1c[nH]c2ccccc12)NC(=O)CN1CCN(c2ccccc2)CC1` (centres undefined), 3.2 nM.

Regarding `COc1ccccc1CN(CC(Cc1c[nH]c2ccccc12)NC(=O)CN1CCC(c2ccccc2)CC1)C(C)=O` (centres undefined), the IC50 in experiment [1] is 4.5 nM. Take `COc1ccccc1CN(CCNC(=O)CN1CCN(c2ccccc2)CC1)C(C)=O`: in experiment [1], the IC50 was more than 5000 nM. The same measure, in the same setting: next, `CSc1ccccc1CN(CC(Cc1c[nH]c2ccccc12)NC(=O)CN1CCN(c2ccccc2)CC1)C(C)=O` (centres undefined): 7.2 nM.

Turning to `COc1ccccc1CN(CC(NC(=O)CN1CCN(c2ccccc2)CC1)C(C)C)C(C)=O` (centres undefined), the IC50 in experiment [1] is more than 5000 nM. On the same count and under the same terms, next, `COc1ccccc1CN(CC(Cc1c[nH]c2ccccc12)NC(=O)CN1CCN(c2ccccc2)CC1)S(C)(=O)=O` (centres undefined): 4 nM. As for `COc1ccccc1CN(C[C@@H](Cc1c[nH]c2ccccc12)NC(=O)CN1CCN(C2CCCCC2)CC1)C(C)=O`, the figures for the IC50 in experiment [2], in experiment [1] and in experiment [4] were 1.3 nM, 0.18 nM and 1.5 nM, respectively. On to `CC(=O)N(CC(Cc1c[nH]c2ccccc12)NC(=O)CN1CCN(c2ccccc2)CC1)c1ccccc1` (centres undefined), for which the IC50 in experiment [1] is more than 5000 nM. Still for that read-out and setting: as for `COc1ccccc1CN(CC(Cc1c[nH]c2ccccc12)NC(=O)CN1CCOCC1)C(C)=O` (centres undefined), the figure is 27 nM.

In experiment [1], `COc1ccccc1CN(CC(Cc1c[nH]c2ccccc12)NC(=O)CN1CCCCC1)C(C)=O` (centres undefined) gave an IC50 of 33 nM.

`CC(=O)N(C)CC(Cc1c[nH]c2ccccc12)NC(=O)CN1CCN(c2ccccc2)CC1` (centres undefined) gave an IC50 in experiment [1] of more than 5000 nM.

For `COc1ccccc1CN(CC(Cc1c[nH]c2ccccc12)NC(=O)CN1CCN(c2ccccc2)CC1)C(=O)CN(C)C` (centres undefined), the IC50 in experiment [2] was determined as 200 nM; in experiment [1], 1.54 nM; in experiment [4] it was 480 nM. For the compound `COc1ccccc1CN(CC(Cc1c[nH]c2ccccc12)NC(=O)CN1CCN(c2ccccc2)CC1)C(=O)c1ccccc1` (centres undefined), in experiment [1], the half-maximal inhibitory concentration (IC50) is 2 nM.

For `CCC(=O)N(Cc1ccccc1OC)CC(Cc1c[nH]c2ccccc12)NC(=O)CN1CCN(c2ccccc2)CC1` (centres undefined), the IC50 in experiment [1] stood at 0.81 nM. As to `COc1ccccc1CN(CC(Cc1c[nH]c2ccccc12)NC(=O)CN1CCC(N(C)C)CC1)C(C)=O` (centres undefined), in experiment [1], the IC50 turned out to be 2.8 nM.

`COC(=O)CC(=O)N(Cc1ccccc1OC)CC(Cc1c[nH]c2ccccc12)NC(=O)CN1CCN(c2ccccc2)CC1` (centres undefined) displayed an IC50 in experiment [1] of 1.28 nM.

For orientation: Ki means the dissociation constant of the complex between target and ligand, obtained from inhibition or displacement. Read a high Ki as a looser hold on the target. Take `COc1ccccc1CN(C[C@H](Cc1c[nH]c2ccccc12)NC(=O)CN1CCC(N2CCCCC2)CC1)C(C)=O`: the Kb was 20000 nM in experiment [5] and 200 nM in experiment [7]. In addition, the affinity in experiment [6] corresponds to a Ki of 5600 nM.

`COc1ccccc1CN(CC(Cc1c[nH]c2ccccc12)NC(=O)CN1CC=C(c2ccccc2)CC1)C(C)=O` (centres undefined) came in with an IC50 in experiment [1] of 3.1 nM. As for `COc1ccccc1CN(C[C@@H](Cc1c[nH]c2ccccc12)NC(=O)CN1CCN(c2ccccc2)CC1)C(C)=O`, the Ki in experiment [6] was found to be 0.48 nM; in experiment [8], 1.2 nM.

`CC(=O)N(CCc1ccccc1)CC(Cc1c[nH]c2ccccc12)NC(=O)CN1CCN(c2ccccc2)CC1` (centres undefined) registered an IC50 in experiment [1] of 126 nM.

As to `COc1ccccc1CN(CC(Cc1ccc2ccccc2c1)NC(=O)CN1CCN(c2ccccc2)CC1)C(C)=O` (centres undefined), in experiment [1], the IC50 was determined as 11 nM. As to `COc1ccccc1CN(C[C@H](Cc1c[nH]c2ccccc12)NC(=O)CN1CCN(c2ccccc2)CC1)C(C)=O`, the Kb in experiment [5] is 20000 nM. In addition, the figures for the Ki in experiment [6] and in experiment [8] were 630 nM and 3500 nM, respectively. In experiment [1], `COc1ccccc1CN(C=O)CC(Cc1c[nH]c2ccccc12)NC(=O)CN1CCN(c2ccccc2)CC1` (centres undefined) had an IC50 of 0.8 nM. `COc1ccccc1CN(CC(Cc1c[nH]c2ccccc12)NC(=O)CN1CCN(Cc2ccccc2)CC1)C(C)=O` (centres undefined): the IC50 in experiment [1] is 0.98 nM; in experiment [3], 0.88 nM; in experiment [4] it was 16 nM. In turn, `COc1ccccc1CN(CC(CC1CNc2ccccc21)NC(=O)CN1CCN(c2ccccc2)CC1)C(C)=O` (centres undefined) gave an IC50 in experiment [1] of 27.4 nM. Still for that read-out and setting: next, `COc1ccccc1CN(CC(Cc1c[nH]c2ccccc12)NC(=O)CN1CCN(C)CC1)C(C)=O` (centres undefined): 5.3 nM; `CC(=O)N(Cc1ccccc1Cl)CC(Cc1c[nH]c2ccccc12)NC(=O)CN1CCC(N2CCCCC2)CC1` (centres undefined): 0.18 nM. Turning to `CCN(Cc1ccccc1OC)CC(Cc1c[nH]c2ccccc12)NC(=O)CN1CCN(c2ccccc2)CC1` (centres undefined), the IC50 in experiment [1] worked out at 85 nM. Consider `COc1ccccc1CN[C@H]1C2CCN(CC2)[C@H]1C(c1ccccc1)c1ccccc1` [CP-96345], for which the Kb is 50100 nM in experiment [5] and 2510 nM in experiment [7]. The Ki in experiment [6] is 5.2 nM; in experiment [8], 4 nM. Take `COc1ccccc1CN(C[C@@H](Cc1c[nH]c2ccccc12)NC(=O)CN1CCC(N2CCCCC2)CC1)C(C)=O` [LANEPITANT]: the Kb in experiment [5] and in experiment [7] was 20000 nM in each case. The Ki in experiment [6] was found to be 1.3 nM; in experiment [8], 5.5 nM.
